# Source: ChEMBL document CHEMBL1139831, “The influence of modifications in imide fragment structure on 5-HT(1A) and 5-HT(7) receptor affinity and in vivo pharmacological properties of some new 1-(m-trifluoromethylphenyl)piperazines” (Bioorg Med Chem, 2007)
# Key:
# [1] = organism: Mus musculus; conditions: Swiss Albino, 2.5 mg/kg
# [2] = system: Rattus norvegicus; assay: Effect on lower lip retraction in Wistar rat at 0.1 mg/kg; assay type: functional
# Method in brief: (§1)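 Male Wistar rats (290–310 g) dosed ip in 1% Tween 80 (2 ml/kg), caged singly; lower lip retraction scored 15, 30 and 45 min after dosing as 0 (incisors not visible), 0.5 (partly) or 1 (completely visible), totals up to 3 per rat. n = 6 per group; one-way ANOVA followed by Dunnett's test.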
# [3] = organism: Mus musculus; conditions: Swiss Albino, 5 mg/kg
# [4] = organism: Mus musculus; conditions: Swiss Albino, 5 mg/kg; remark: listed apart in the source
# [5] = organism: Mus musculus; conditions: Swiss Albino, 5 mg/kg; remark: listed apart in the source
# [6] = system: Mus musculus; assay: Antidepressant activity in Swiss Albino mouse assessed as immobility time during final 4 mins of 6 mins session at 0.1 mg/kg administered 30 mins before the test by forced-swimming test; assay type: functional
# Method in brief: (§2)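 Male Albino Swiss mice (24–28 g), compound given ip in 1% aqueous Tween 80 (10 ml/kg), 30 min before test. Mouse placed singly in glass cylinder (25 cm high, 10 cm diameter) holding 6 cm water at 23–25 °C for 6 min; immobility (floating, only small head-keeping movements) timed over last 4 min. n = 9-10 per group; one-way ANOVA then Dunnett's test.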
# [7] = organism: Mus musculus; conditions: Swiss Albino, 2.5 mg/kg; remark: listed apart in the source
# [8] = organism: Mus musculus; conditions: Swiss Albino, 5 mg/kg; remark: listed apart in the source
# [9] = system: Mus musculus; assay: Effect on locomotor activity in Swiss Albino mouse assessed as number of crossings in 30 mins at 0.3 mg/kg administered 30 mins before the test; assay type: functional
# Method in brief: (§3)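 Male Albino Swiss mice given compound ip (1% Tween 80, 10 ml/kg) 30 min before placement singly in plastic cages in a multichannel photobeam activity monitor; ambulation crossings counted over the first 6 min and over a 30 min session. n = 9-10 per group; ANOVA then Dunnett's test.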
# [10] = system: Rattus norvegicus; assay: Effect on lower lip retraction in Wistar rat at 0.3 mg/kg; assay type: functional
# Method in brief: as §1
# [11] = system: Mus musculus; assay: Anxiolytic activity in Swiss Albino mouse assessed as number of punished crossings for 60 secs at 1 mg/kg administered 30 mins before the test by four-plate test; assay type: functional
# Method in brief: (§4)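 Male Albino Swiss mice dosed ip (1% aqueous Tween 80, 10 ml/kg) 30 min beforehand. Opaque box floored with four metal plates; 15 s free exploration, then each plate-to-plate crossing triggers a 0.5 s, 120 V floor shock, with no new shock for 3 s if running continues. Punished crossings counted over 60 s; n = 9-10, ANOVA plus Dunnett's test.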
# [12] = system: Mus musculus; assay: Effect on locomotor activity in Swiss Albino mouse assessed as number of crossings in 6 mins at 1 mg/kg administered 30 mins before the test; assay type: functional
# Method in brief: as §3
# [13] = system: Rattus norvegicus; assay: Effect on lower lip retraction in Wistar rat at 1 mg/kg; assay type: functional
# Method in brief: as §1
# [14] = molecular target: D(2) dopamine receptor (Rattus norvegicus, UniProt P61169); assay: Displacement of [3H]spiperone from dopamine D2 receptor in rat striatal membranes; assay type: cell membranes, Membrane
# Method in brief: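 Competition binding on rat striatal membranes using [3H]-spiperone, butaclamol for nonspecific binding; filtration through GF/B filters and scintillation counting. Run at two compound concentrations, each in triplicate, and affinity expressed as estimated Ki.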
# [15] = organism: Mus musculus; conditions: Swiss Albino, 5 mg/kg; remark: listed apart in the source
# [16] = organism: Mus musculus; conditions: Swiss Albino, 2.5 mg/kg; remark: listed apart in the source
# [17] = molecular target: T1, 5-hydroxytryptamine receptor 1A (Rattus norvegicus, UniProt P19327); assay: Displacement of [3H]8-OH-DPAT from 5HT1A in rat hippocampal membranes; assay type: cell membranes, Hippocampus, Membrane
# T1 sequence (P19327 whole entry): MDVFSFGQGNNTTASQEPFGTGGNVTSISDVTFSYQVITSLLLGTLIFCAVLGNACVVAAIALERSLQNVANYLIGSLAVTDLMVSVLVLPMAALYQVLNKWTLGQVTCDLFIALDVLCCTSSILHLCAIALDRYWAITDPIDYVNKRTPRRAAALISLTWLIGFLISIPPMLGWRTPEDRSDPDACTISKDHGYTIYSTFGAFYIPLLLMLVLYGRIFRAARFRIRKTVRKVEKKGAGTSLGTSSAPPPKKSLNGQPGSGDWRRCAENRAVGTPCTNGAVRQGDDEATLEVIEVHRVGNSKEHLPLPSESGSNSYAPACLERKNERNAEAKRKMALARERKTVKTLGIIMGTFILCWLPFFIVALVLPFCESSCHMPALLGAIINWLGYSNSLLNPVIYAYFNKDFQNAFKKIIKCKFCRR
# Method in brief: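 Rat hippocampal membranes, [3H]-8-OH-DPAT as radioligand, 5-HT defining nonspecific binding. 7–9 drug concentrations run in triplicate, at least three separate experiments. Filtration through GF/B filters with three ice-cold buffer washes, scintillation counting. Ki from non-linear regression of binding isotherms via Cheng-Prusoff equation.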
# [18] = molecular target: 5-hydroxytryptamine receptor 7 (Homo sapiens, UniProt P34969); assay: Displacement of [3H]5-CT from human 5HT7 expressed in HEK293 cells; assay type: cell-based
# Method in brief: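 HEK293 cells stably transfected with human 5-HT7(b) cDNA; membranes (10 µg protein) incubated 1 h at 37 °C in 50 mM Tris-HCl pH 7.4 with 4 mM MgCl2, 0.1 mM pargyline, 0.1% ascorbic acid, 0.5 nM [3H]-5-CT and 7–9 test concentrations in triplicate; 10 µM 5-HT defines nonspecific binding. GF/B filtration, scintillation counting; Ki via Cheng-Prusoff from ≥3 experiments.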
# [19] = organism: Mus musculus; conditions: Swiss Albino, 2.5 mg/kg; remark: listed apart in the source
# [20] = system: Mus musculus; assay: Antidepressant activity in Swiss Albino mouse assessed as immobility time during final 4 mins of 6 mins session at 1 mg/kg administered 30 mins before the test by forced-swimming test; assay type: functional
# Method in brief: as §2
# [21] = system: Mus musculus; assay: Antidepressant activity in Swiss Albino mouse assessed as immobility time during final 4 mins of 6 mins session at 0.3 mg/kg administered 30 mins before the test by forced-swimming test; assay type: functional
# Method in brief: as §2
# [22] = system: Mus musculus; assay: Anxiolytic activity in Swiss Albino mouse assessed as number of punished crossings for 60 secs at 0.3 mg/kg administered 30 mins before the test by four-plate test; assay type: functional
# Method in brief: as §4
# [23] = system: Rattus norvegicus; assay: Effect on 8-OH-DPAT-induced lower lip retraction in Wistar rat at 0.1 mg/kg; assay type: functional
# [24] = Displacement of [3H]prazosin from adrenergic alpha1 receptor in rat cortical membranes; assay type: cell membranes, Membrane
# Method in brief: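 Rat cortical membranes with [3H]-prazosin; phentolamine defines nonspecific binding. 7–9 drug concentrations in triplicate, at least three separate experiments; stopped by GF/B filtration with three ice-cold buffer washes, bound radioactivity by liquid scintillation counting; Ki from non-linear regression and Cheng-Prusoff equation.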
# [25] = system: Mus musculus; assay: Effect on locomotor activity in Swiss Albino mouse assessed as number of crossings in 30 mins at 1 mg/kg administered 30 mins before the test; assay type: functional
# Method in brief: as §3
# [26] = organism: Mus musculus; conditions: Swiss Albino, 5 mg/kg; remark: listed apart in the source
# [27] = system: Mus musculus; assay: Anxiolytic activity in Swiss Albino mouse assessed as number of punished crossings for 60 secs at 5 mg/kg administered 30 mins before the test by four-plate test; assay type: functional
# Method in brief: as §4
# [28] = system: Mus musculus; assay: Effect on locomotor activity in Swiss Albino mouse assessed as number of crossings in 6 mins at 0.3 mg/kg administered 30 mins before the test; assay type: functional
# Method in brief: as §3
# [29] = system: Mus musculus; assay: Effect on locomotor activity in Swiss Albino mouse assessed as number of crossings in 6 mins at 20 mg/kg administered 30 mins before the test; assay type: functional
# Method in brief: as §3
# [30] = system: Mus musculus; assay: Antidepressant activity in Swiss Albino mouse assessed as immobility time during final 4 mins of 6 mins session at 10 mg/kg administered 30 mins before the test by forced-swimming test; assay type: functional
# Method in brief: as §2
# [31] = system: Mus musculus; assay: Effect on locomotor activity in Swiss Albino mouse assessed as number of crossings in 30 mins at 10 mg/kg administered 30 mins before the test; assay type: functional
# Method in brief: as §3
# [32] = system: Mus musculus; assay: Effect on locomotor activity in Swiss Albino mouse assessed as number of crossings in 30 mins at 20 mg/kg administered 30 mins before the test; assay type: functional
# Method in brief: as §3
# [33] = system: Mus musculus; assay: Antidepressant activity in Swiss Albino mouse assessed as immobility time during final 4 mins of 6 mins session at 20 mg/kg administered 30 mins before the test by forced-swimming test; assay type: functional
# Method in brief: as §2
# [34] = system: Mus musculus; assay: Antidepressant activity in Swiss Albino mouse assessed as immobility time during final 4 mins of 6 mins session at 5 mg/kg administered 30 mins before the test by forced-swimming test; assay type: functional
# Method in brief: as §2
# [35] = system: Mus musculus; assay: Anxiolytic activity in Swiss Albino mouse assessed as number of punished crossings for 60 secs at 2.5 mg/kg administered 30 mins before the test by four-plate test; assay type: functional
# Method in brief: (§5)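 Male Albino Swiss mice (24–28 g), compound suspended in 1% aqueous Tween 80, given ip (10 ml/kg). Mouse placed in box with four metal floor plates, 15 s exploration, then floor electrified (120 V, 0.5 s) at each plate-to-plate crossing, no new shock for 3 s. Punished crossings counted over 60 s. n = 9-10/group; one-way ANOVA then Dunnett's test.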
# [36] = system: Mus musculus; assay: Antidepressant activity in Swiss Albino mouse assessed as immobility time during final 4 mins of 6 mins session at 1.25 mg/kg administered 30 mins before the test by forced-swimming test; assay type: functional
# Method in brief: as §2
# [37] = system: Mus musculus; assay: Anxiolytic activity in Swiss Albino mouse assessed as number of punished crossings for 60 secs at 1.25 mg/kg administered 30 mins before the test by four-plate test; assay type: functional
# Method in brief: as §5
# [38] = system: Mus musculus; assay: Antidepressant activity in Swiss Albino mouse assessed as immobility time during final 4 mins of 6 mins session at 2.5 mg/kg administered 30 mins before the test by forced-swimming test; assay type: functional
# Method in brief: as §2
# Chain of 5-hydroxytryptamine receptor 7 (P34969 whole entry): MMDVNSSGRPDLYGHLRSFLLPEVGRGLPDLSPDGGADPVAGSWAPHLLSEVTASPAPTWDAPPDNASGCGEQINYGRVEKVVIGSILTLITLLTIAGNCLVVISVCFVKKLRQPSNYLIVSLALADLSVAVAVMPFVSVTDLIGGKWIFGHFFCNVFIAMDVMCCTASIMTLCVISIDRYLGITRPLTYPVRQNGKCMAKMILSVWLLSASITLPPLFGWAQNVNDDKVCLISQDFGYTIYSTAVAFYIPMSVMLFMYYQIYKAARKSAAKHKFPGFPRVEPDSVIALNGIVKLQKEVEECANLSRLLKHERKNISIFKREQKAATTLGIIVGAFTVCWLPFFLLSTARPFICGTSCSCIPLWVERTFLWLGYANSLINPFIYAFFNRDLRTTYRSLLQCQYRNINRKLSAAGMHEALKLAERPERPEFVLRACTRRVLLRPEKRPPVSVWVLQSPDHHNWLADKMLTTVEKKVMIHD
# Chain of D(2) dopamine receptor (P61169 whole entry): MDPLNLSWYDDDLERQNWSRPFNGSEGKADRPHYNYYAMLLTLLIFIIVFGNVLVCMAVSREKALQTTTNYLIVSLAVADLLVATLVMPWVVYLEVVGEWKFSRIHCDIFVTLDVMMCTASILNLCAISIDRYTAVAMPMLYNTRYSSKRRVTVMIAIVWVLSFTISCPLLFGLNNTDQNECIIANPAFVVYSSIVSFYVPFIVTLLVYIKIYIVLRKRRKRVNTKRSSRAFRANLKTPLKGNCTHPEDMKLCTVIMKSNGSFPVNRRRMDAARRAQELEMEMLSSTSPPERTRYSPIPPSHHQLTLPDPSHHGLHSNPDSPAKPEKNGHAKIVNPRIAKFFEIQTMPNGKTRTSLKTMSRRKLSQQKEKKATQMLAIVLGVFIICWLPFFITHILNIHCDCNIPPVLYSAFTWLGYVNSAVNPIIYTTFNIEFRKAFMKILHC
compound,measurement,setting,value
O=C1CCCC(=O)N1C1CCC(N2CCN(c3cccc(C(F)(F)F)c3)CC2)CC1 (trans isomer),deltaT,[1],-0.5 °C
same,Activity,[2],1.3
same,deltaT,[3],-1.5 °C
same,deltaT,[4],-1.5 °C
same,deltaT,[5],-1.2 °C
same,Activity,[6],128.3 s
same,deltaT,[7],-0.5 °C
same,deltaT,[8],-1.2 °C
same,Activity,[9],537.7
same,Activity,[10],2.4
same,Activity,[11],3.9
same,Activity,[12],121.6
same,Activity,[13],3
same,Ki,[14],> 5 µM
same,deltaT,[15],-1.6 °C
same,deltaT,[16],-0.3 °C
same,Ki,[17],0.0026 µM
same,Ki,[18],1.2 µM
same,deltaT,[19],-0.7 °C
same,Activity,[20],77.7 s
same,Activity,[21],70.1 s
same,Activity,[22],3.9
same,Activity,[23],2.6
same,Ki,[24],0.085 µM
same,Activity,[25],374.3
same,deltaT,[26],-1.3 °C
same,Activity,[27],4.2
same,Activity,[28],208.2
CN(C)CCCN1c2ccccc2CCc2ccccc21 [IMIPRAMINE],Activity,[29],314.9
same,Activity,[30],149.1 s
same,Activity,[31],876.8
same,Activity,[32],625.3
same,Activity,[33],107.8 s
CC1(C)CC(=O)N(C2CCC(N3CCN(c4cccc(C(F)(F)F)c4)CC3)CC2)C(=O)C1 (stereo not given),Activity,[34],113.3 s
same,Activity,[9],630.1
same,Activity,[12],211.7
same,Activity,[35],4.6
same,Activity,[36],150.4 s
same,Ki,[18],0.221 µM
same,Activity,[37],4.4
same,Activity,[38],98.2 s
same,Ki,[24],0.268 µM
same,Activity,[25],535.3
same,Activity,[27],4.6
same,Activity,[28],212
